# MT stabilizer: microtubule stabilization, imaging screen; HeLa tubulin immunostaining HCS, 24 h; share of cells brighter than vehicle mean+2SD; % tubulin-high responders, % at 10 µM; 200,000 tested, 0.83% active;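 active = plate Z-score above 3 for both tubulin-high and condensed-nucleus cell shares, with cell loss under 80%, at 10 µM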;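 note: anti alpha tubulin signal scored within the nucleus-defined area of each cell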
# ROMK mod: modulates human ROMK potassium channel activity | P48048 | B-score at 10 µM | Tet-inducible ROMK, thallium flux fluorescence; actives lie on both sides | 130,000 tested, 2% active | AID 1918;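 active = signal ratio slope over the read window, or its plate-corrected B-score, at least 3 SD from the plate mean, either direction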;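 note: B-score of the F/F0 ratio slope over 7 to 12 s after thallium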
# Target sequence (P48048 whole entry, looked up): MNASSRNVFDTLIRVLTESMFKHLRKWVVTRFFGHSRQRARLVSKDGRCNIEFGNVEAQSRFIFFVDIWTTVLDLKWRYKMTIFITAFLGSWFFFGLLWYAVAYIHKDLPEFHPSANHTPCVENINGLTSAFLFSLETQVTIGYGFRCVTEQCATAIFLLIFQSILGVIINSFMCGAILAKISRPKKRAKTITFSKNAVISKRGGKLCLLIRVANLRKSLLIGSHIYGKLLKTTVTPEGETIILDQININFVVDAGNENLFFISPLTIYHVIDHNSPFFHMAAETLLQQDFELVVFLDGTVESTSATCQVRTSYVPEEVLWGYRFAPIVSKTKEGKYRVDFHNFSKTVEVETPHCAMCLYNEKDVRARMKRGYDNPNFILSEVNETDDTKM
# b-catenin transl: beta-catenin nuclear translocation modulation; 190,000 tested, 0.3% active; AID 1665; HeLa beta-catenin nuclear translocation, immunofluorescence imaging; nuclear translocation activity, % at 5 µM;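 active = nuclear translocation activity above 50% at 5 µM, with a well cell count of 50 or more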;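 note: per-cell ratio of nuclear to cytoplasmic median beta-catenin stain intensity; plate controls were DMSO negative control for no effect and GSK-3 inhibitor IX positive control for full effect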
#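 System: HeLa cells, endogenous beta-catenin; compound dosing: 5 µM primary single dose, 0.1% DMSO, 0.02–20 µM confirmation series; incubation: 24 h compound exposure at 37°C, 5% CO2; signal: beta-catenin immunofluorescence imaging with DAPI; evaluation: % activation, nuclear-to-cytoplasmic median beta-catenin signal ratio per cell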
# The depositor's hits bear a star; nt = no result given. A selection: hits, their analogues and other compounds. The true share with any hit is near 1.9%.
SMILES,MT stabilizer,ROMK mod,b-catenin transl
CCCC(=O)Nc1sc2c(c1C#N)CCCC2,3,-0.17,nt
Cc1cccc(-n2c(C)cc(/C=N/NC(=O)c3cccc([N+](=O)[O-])c3C)c2C)c1,19,-0.088,-4
Cc1cc(C)nc(NS(=O)(=O)c2ccc(NC(=O)c3ccc4c(c3)OCCO4)cc2)n1,3,1.1,2
COc1ccc(OCC(=O)Nc2ccccc2-c2ccccc2)cc1,34*,-0.33,1
Clc1cccc(-c2nnc(SC/C=C/c3ccccc3)n2Cc2ccco2)c1,37*,nt,0
COc1cc(/C=N/NC(=O)c2[nH]nc3c2CCc2ccccc2-3)ccc1O,24*,nt,34
CC(=O)c1c(N)[nH]c(-c2ccccc2)nc1=S,5,4.4*,1
COc1ccc(/C=N/NC(=O)c2cccnc2)cc1Cn1nc([N+](=O)[O-])c(Br)c1C,27*,1.6,-5
COc1ccc(-c2cnc(SCC(=O)Nc3ccc4c(c3)OCO4)n2Cc2ccco2)cc1,2,-1.7,nt
CCOC(=O)C1=C(CN2CCN(CCC#N)CC2)NC(=O)NC1c1ccc2c(c1)OCO2 (centres undefined),2,1.1,0
Cc1cc(C(=O)OCc2nnc(-c3ccccc3)o2)c(C)n1-c1ccccc1,3,nt,-1
O=C(NC1CCN(C(=O)N2c3ccccc3Sc3ccccc32)CC1)c1ccccc1Cl,2,nt,-2
CC12CCC(=O)N1C(C(=O)OCC(=O)Nc1cc(S(=O)(=O)N3CCCCC3)ccc1Cl)CS2 (centres undefined),3,-0.6,-1
CCOc1ccc(-n2c(=O)c3sccc3n(CC(=O)NCCc3ccc(OC)c(OC)c3)c2=O)cc1,2,-1.1,nt
S=c1nc(C2CCCCC2)[nH]c2ccccc12,3,3.1*,1
CCOc1ncccc1C(=O)OCc1ccc(C(=O)OC)cc1,18*,nt,68*
CC1CC(C)(C)OC(C[N+]2(C)CCCCC2)O1 (centres undefined),nt,nt,1
CCOc1ccc(S(=O)(=O)Nc2cccc(N(C)S(C)(=O)=O)c2)cc1,2,-1.8,-3
CCCNC(=O)Nc1ccsc1C(=O)OC,2,0.03,3
CCOC(=O)/C(C#N)=C\c1ccc(O)c(OC)c1,2,-0.037,-2
Cc1nnc(N/N=C/c2cccc(OCc3ccc(Cl)c(Cl)c3)c2)n1N,5,nt,-3
CCc1ccc(NSc2ccccc2[N+](=O)[O-])cc1,46*,nt,1
COC(=O)C(CO)NC(=O)C(C)NC(=O)CNC(=O)OCc1ccccc1 (centres undefined),4,0.26,nt
O=C(CN1CCN(c2ccc([N+](=O)[O-])cc2)CC1)Nc1nccs1,1,-1.1,2
CC(=O)C1=C(C)NC(=O)CC1c1ccc(F)cc1 (centres undefined),5,-0.17,1
SMILES,MT stabilizer,ROMK mod,b-catenin transl
CCOc1ccc(NC(=O)c2ccc(CC)s2)c([N+](=O)[O-])c1,2,-0.87,0
CCOC(=O)C1CCCN(S(=O)(=O)c2ccccc2)C1 (centres undefined),4,nt,-1
COc1ccc(-c2[nH]ncc2/C=C(/C#N)C(=O)NC2CCCCCC2)cc1,49*,0.34,7
Cc1ccc(-c2cc(C(F)F)n3ncc(C(=O)N4CCc5ccccc54)c3n2)cc1,11*,-0.3,6
COCCN(C(=O)c1cc(OC)c(OC)c(OC)c1)c1c(N)n(Cc2ccccc2)c(=O)[nH]c1=O,2,0.032,-2
CN(C)c1cccc2c(/C=N/O)ccc(N(C)C)c12,5,0.58,-2
O=C(C1=C(O)C(=O)N(Cc2cccnc2)C1c1ccccn1)c1cccs1 (centres undefined),3,0.61,0
O=C1/C(=C/c2ccncc2)CCC/C1=C\c1ccncc1,31*,-3.3*,nt
COc1ccccc1NC(=O)c1nc[nH]c1C(=O)Nc1ccccc1OC,31*,nt,6
O=C1NNC(c2ccccc2)=N/C1=C\c1ccco1,nt,nt,-2
Cc1cc(C(=O)NCCN2CCN(c3cccc(Cl)c3)CC2)n(-c2ccccc2)n1,14,nt,59*
N#CC(c1cccc(Cl)c1)c1ccc2c(C(F)(F)F)cc(C(F)(F)F)nc2n1 (centres undefined),3,3.2*,0
Cc1nn(-c2cc(Cl)ccc2Cl)c(C)c1C(=O)O,7,0.7,0
CC(=O)c1cccc(N(C(=O)CS(=O)CC(=O)Nc2ccc(F)cc2)C(C(=O)NC2CCCCC2)c2ccc(C)o2)c1 (centres undefined),4,nt,-1
O=C(NC1CCCCC1)C(c1ccccc1)N(Cc1ccc2c(c1)OCO2)C(=O)c1cnsn1 (centres undefined),3,-2.4*,0
COc1ccccc1NC(=O)C1=C(C)NC2=C(C(=O)CCC2)C1c1ccc2c(c1)OCO2 (centres undefined),3,nt,0
COc1ccc(NC(=S)N2CCC(c3nc4ccccc4o3)CC2)c(OC)c1,2,nt,-1
O=C(c1ccc(CSc2nc3ccncc3[nH]2)cc1)N1CCCCCC1,nt,nt,0
CCOc1ccc(-n2ccnc2SCC(=O)Nc2cc(C)on2)cc1,nt,0.15,-1
CC1CC(=O)c2c(cc3c(-c4c(O)cc(O)c5c(O)c6c(cc45)OC(C)CC6=O)c(O)cc(O)c3c2O)O1 (centres undefined),32*,nt,-3
CCOc1ccc(C(=O)Nc2ccc(NC(=O)c3ccco3)c(Cl)c2)cc1Cl,3,-0.35,nt
OCCC1CN(Cc2cccn2-c2ncccn2)CCN1C1CCCC1 (centres undefined),4,-0.99,3

# Assay outcomes from PubChem.
